Type in all cases: functional
One test has as its system A204. The test can be described thus: In vitro antitumor activity against A204 rhabdomyosarcoma tumor cell line was determined. As to conditions: Homo sapiens, read-out: ID50 (the source's name). An outline of the steps: (§1)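 Cell growth inhibition in vitro measured by the PIT method, with mitomycin C as positive reference.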
The next test concerns L1210. Briefly: In vitro antitumor activity against L1210 lymphocytic leukemia tumor cell line was determined. As to conditions: Mus musculus, read-out: ID50 (the source's name). An outline of the steps:
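Inhibition of L1210 leukemia colony formation in vitro, with mitomycin C as positive reference.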

The subject of a further test is WiDr. Briefly: In vitro antitumor activity against WiDr colon carcinoma tumor cell line was determined. The note with it: Homo sapiens, read-out: ID50 (the source's name). The method in brief:
as §1

In brackets after ≈: the same amount, converted by molar mass.

The source of these data is ChEMBL document CHEMBL1124534, “Synthesis, mechanism of action, and biological evaluation of mitosenes” (1989).

For the compound `COC1=C(C)C(=O)c2c(c(COC(C)=O)c3n2CCCC3OC(C)=O)C1=O` (centres undefined), the figures for the IC50 with A204, with L1210 and in the test with WiDr were below 0.1 µg/mL, 1.54 µg/mL (≈ 4.1 µM) and 0.171 µg/mL (≈ 0.456 µM), respectively.
The corresponding values for `COC1=CC(=O)c2c(c(CO)c3n2CCC3O)C1=O` (centres undefined) are 2.6 µg/mL (≈ 9.87 µM), 1.15 µg/mL (≈ 4.35 µM) and 2.6 µg/mL (≈ 9.87 µM).
The like results for `CCNC(=O)OCc1c2c(n3c1C(O)CCC3)C(=O)C(C)=C(OC)C2=O` (centres undefined) were, in that order, 0.05 µg/mL (≈ 0.138 µM), 1.17 µg/mL (≈ 3.22 µM) and 0.251 µg/mL (≈ 0.693 µM).
The like results for `CC(=O)OCc1c2c(n3c1C(OC(C)=O)CC3)C(=O)C(C)=C(N1CC1)C2=O` (centres undefined) were, in that order, 0.001 µg/mL (≈ 0.00269 µM), 0.166 µg/mL (≈ 0.446 µM) and 0.02 µg/mL (≈ 0.0537 µM).
Regarding `COC1=CC(=O)c2c(c(COC(C)=O)c3n2CCCC3OC(C)=O)C1=O` (centres undefined), the values for the IC50 with A204, in the test with L1210 and in the test with WiDr were 0.133 µg/mL (≈ 0.368 µM), 0.582 µg/mL (≈ 1.61 µM) and 0.115 µg/mL (≈ 0.318 µM), respectively.
The corresponding values for `COC1=C(C)C(=O)c2c(c(CO)c3n2CCCC3O)C1=O` (centres undefined) are 2.69 µg/mL (≈ 9.23 µM), 3.72 µg/mL (≈ 12.8 µM) and 5.89 µg/mL (≈ 20.2 µM).
The like results for `CCOC(=S)SCc1c2c(n3c1CCC3)C(=O)C(C)=C(OC)C2=O` were, in that order, 0.585 µg/mL (≈ 1.6 µM), above 6.4 µg/mL and 3.71 µg/mL (≈ 10.1 µM).
The like results for `COC1=CC(=O)c2c(c(COC(C)=O)c3n2CCCC3O)C1=O` (centres undefined) were, in that order, 0.115 µg/mL (≈ 0.36 µM), 1.75 µg/mL (≈ 5.49 µM) and 0.287 µg/mL (≈ 0.899 µM).
